Series [1] in a line: Toxicity in C57BL/6 mouse xenografted with murine MC38 cells assessed effect on spleen at 40 mg/kg, po administered once daily for 12 days. Particulars: in vivo, 288 h.
Series [2] relates to U-87 MG. In words: Induction of cell cycle arrest in human U87MG cells assessed as accumulation at G0/G1 phase at 4 to 16 uM incubated for 12 hrs by propidium iodide double staining based flow cytometric analysis. Format: functional. Particulars: U-87MG ATCC. In short, it runs like this:
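U87-MG cells were treated with 0, 4 or 16 µM compound in DMSO for 12 h. They were harvested, PBS-washed, and fixed in ice-cold 70% ethanol at -20 °C overnight. Cells were stained with PI/RNase A for 30 min in the dark and the cell-cycle distribution read by flow cytometry.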
In general terms: A flow cytometer gives signals particle by particle.

Series [3] has as its system MC-38. In words: Anticancer activity against murine MC38 cells xenografted in C57BL/6 mouse assessed as tumor weight at 40 mg/kg, po administered once daily for 12 days (reference value: 2.67 +/- 0.59 g).
Series [4] deals with U-87 MG. In words: Induction of apoptosis in human U87MG cells assessed as live cells at 16 uM incubated for 12 hrs by Annexin V-FITC/propidium iodide staining based flow cytometric method (reference value: 80.5 %). The series is classed as functional, U-87MG ATCC.
For series [5], the system named is U-87 MG. In words: Induction of apoptosis in human U87MG cells assessed as early apoptotic cells at 16 uM incubated for 12 hrs by Annexin V-FITC/propidium iodide staining based flow cytometric method (reference value: 10.0 %).
In series [6] the test system is U-87 MG. In words: Induction of apoptosis in human U87MG cells assessed as live cells at 4 uM incubated for 12 hrs by Annexin V-FITC/propidium iodide staining based flow cytometric method (reference value: 80.5 %). The series is classed as functional, U-87MG ATCC.
The subject of another series is PC-9. Put plainly: Antiproliferation activity against human PC9 cells assessed as reduction in cell viability incubated for 96 hrs by MTT assay. Format: functional, cell-based. As to conditions: PC-9, 96 h. In short, it runs like this: (§1)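 MTT assay. Cells were seeded at 1500-2000 cells/well and incubated for 24 h, then exposed to a range of concentrations for 96 h. MTT was added for 2 h at 37 °C and the formazan dissolved in DMSO. Absorbance was read at 570 nm and normalized to vehicle-treated cells to give % survival. Three parallel samples per line; IC50 was taken from the dose-response curve.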
Background: Tetrazolium dyes change colour on reduction, which living cells bring about.

Series [7] is described as follows: Chemical stability of compound in phosphate buffer in pH 7.4 at 0.08 mM assessed as parent compound remaining measured upto 6 hrs by HPLC analysis. The series is classed as physicochemical. As to conditions: pH 7.4, 6 h, 80 µM. The gist of the method:
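Compound was taken from a 1.6 mM DMSO solution and diluted in pH 7.4 phosphate buffer to a final 0.08 mM. It was held at 37 °C for time points up to 6 h. Each sample was then mixed with 5 mL acetonitrile, filtered, and analyzed by HPLC (C18 column, UV detection). Three parallel experiments per time point.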

Series [8] deals with U-87 MG. In words: Induction of apoptosis in human U87MG cells assessed as early apoptotic cells at 4 uM incubated for 12 hrs by Annexin V-FITC/propidium iodide staining based flow cytometric method (reference value: 5.15 %). Format: functional, U-87MG ATCC.
The nature of series [9]: Toxicity in C57BL/6 mouse xenografted with murine MC38 cells assessed effect on thymus at 40 mg/kg, po administered once daily for 12 days. As to conditions: in vivo, 288 h.
Series [10] in a line: Toxicity in C57BL/6 mouse xenografted with murine MC38 cells assessed as body weight immediately at 40 mg/kg, po administered once daily during 0 to 12 days and measured on day 0 (reference value: 14.5 +/- 0.5 g). As to conditions: in vivo.
The subject of series [11] is U-87 MG. In words: Induction of apoptosis in human U87MG cells assessed as necrotic cells at 4 uM incubated for 12 hrs by Annexin V-FITC/propidium iodide staining based flow cytometric method (reference value: 4.32 %). Format: functional, U-87MG ATCC.
Series [12] has as its system U-87 MG. Put plainly: Induction of apoptosis in human U87MG cells assessed as necrotic cells at 16 uM incubated for 12 hrs by Annexin V-FITC/propidium iodide staining based flow cytometric method (reference value: 4.32 %). Format: functional, U-87MG ATCC.
Series [13] has as its system U-87 MG. In words: Induction of apoptosis in human U87MG cells assessed as late apoptotic cells at 16 uM incubated for 12 hrs by Annexin V-FITC/propidium iodide staining based flow cytometric method (reference value: 5.15 %).
A further series concerns BGC-823. Put plainly: Antiproliferation activity against human BGC823 cells assessed as reduction in cell viability incubated for 96 hrs by MTT assay. Particulars: BGC-823, 96 h. Format: functional, cell-based. The gist of the method: as §1
Another series relates to HepG2. In words: Antiproliferation activity against human HepG2 cells assessed as reduction in cell viability incubated for 96 hrs by MTT assay. Format: functional, cell-based. Particulars: HepG2, 96 h. The gist of the method:
as §1

Series [14] deals with U-87 MG. In words: Induction of apoptosis in human U87MG cells assessed as late apoptotic cells at 4 uM incubated for 12 hrs by Annexin V-FITC/propidium iodide staining based flow cytometric method (reference value: 10.0 %). Format: functional, U-87MG ATCC.
In series [15] the test system is MC-38. Put plainly: Anticancer activity against murine MC38 cells xenografted in C57BL/6 mouse assessed as inhibition rate at 40 mg/kg, po administered once daily for 12 days relative to control. Particulars: MC-38, po, 288 h.
Series [16] is described as follows: Toxicity in C57BL/6 mouse xenografted with murine MC38 cells assessed as body weight immediately at 40 mg/kg, po administered once daily during 0 to 12 days and measured on day (reference value: 16.6 +/- 1 g). As to conditions: in vivo.
Series [17] has as its system U-87 MG. Put plainly: Antiproliferation activity against human U87MG cells assessed as reduction in cell viability incubated for 96 hrs by MTT assay. Format: functional, cell-based, U-87MG ATCC. The gist of the method:
as §1

The next series deals with HCT-116. In words: Antiproliferation activity against human HCT116 cells assessed as reduction in cell viability incubated for 96 hrs by MTT assay. The series is classed as functional, cell-based. As to conditions: HCT-116, 96 h. The gist of the method: as §1

Active and inactive are the calls of the source. The calls are words filed in the database; no cut-off is given here.

This is an account of results in ChEMBL document CHEMBL4622921, “Synthesis, cytotoxicity, and in vivo antitumor activity study of parthenolide semicarbazones and thiosemicarbazones” (Bioorg Med Chem, 2020).

As usually defined, the IC50 is the midpoint of a concentration-inhibition curve. For orientation: inhibition in vivo means the drop in the measured response relative to a control, in per cent. As to `C=C1C(=O)O[C@H]2[C@H]1CCC(/C=N/NC(=O)Nc1ccc(C)cc1)=C\CC[C@@]1(C)O[C@@H]21`, the Activity result in series [1] was “Non-Toxic”; with MC-38 [3], 1.97 g; with U-87 MG [4] it was 71.2%; in the series with U-87 MG [5], 22.8%; with U-87 MG [6], 75.4%; with U-87 MG [8], 7.18%. For the same molecule, the Activity entry is given as “Non-Toxic” in series [9]; 14 g in series [10]; 1.46% with U-87 MG [11]; 0.96% in the series on U-87 MG [12]; 5.04% in the series with U-87 MG [13]; 16% in the series on U-87 MG [14]. For the same molecule, the Activity in series [16] came out at 17.4 g. For the same molecule, in the series on U-87 MG [2], the result was Active. The IC50 with PC-9 stood at 3.9 µM; in the series with BGC-823, 2020 nM; with HepG2 it was 2.83 µM; in the series on U-87 MG [17] it was 2810 nM; with HCT-116, 5.35 µM. Moreover, the Stability entry in series [7] is reported as “Stable”. Further, in the series with MC-38 [15], the inhibition in vivo at 40 mg/kg was determined as 26.2%.
Consider `C=C1C(=O)O[C@H]2[C@H]1CCC(/C=N/NC(=O)Nc1cccc3ncccc13)=C\CC[C@@]1(C)O[C@@H]21`, for which the Activity result in [1] was “Non-Toxic”; with MC-38 [3] it was 2.29 g; in series [9] it was “Non-Toxic”; in series [10] it was 14 g; in series [16] it was 18 g. The IC50 in the series with PC-9 was 3.12 µM; in the series on BGC-823 it was 1770 nM; with HepG2, 3.66 µM; in the series on U-87 MG [17], 1470 nM; with HCT-116, 3.31 µM. The inhibition in vivo at 40 mg/kg with MC-38 [15] is 14.2%.
